GFP response vs DMSO, GFP response relative to DMSO and GFP response, % of DMSO data for 15 molecules are collected here from PubChem BioAssay.

A short description of experiment [1]: RPL19A-GFP modulators, yeast TOR pathway, confirmation, cell-based, S. cerevisiae, flow cytometry, cherry picks, mother/daughter gates (AID 2270;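 active = GFP response below 50% of the DMSO control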). The note with it: S. cerevisiae RPL19A-GFP strain, 3 h, at 10 µM, stronger effect = lower value, 100 = same GFP as DMSO wells.
Experiment [2] is described as follows: LAP4-GFP expression modulators in yeast, confirmation, cell-based, cherry picks, flow cytometry, mother/daughter gates (AID 2271;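 active = GFP response above 150% of the DMSO control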;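 also: ratio of sample to DMSO plate mean so 100% equals DMSO level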). The note with it: S. cerevisiae LAP4-GFP strain, 3 h, at 10 µM, stronger effect = higher value, 100 means same as DMSO control. The gist of the method: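 Test system: GFP-fusion yeast strain. Medium: synthetic complete (SC) yeast growth medium. Timing: 3 h treatment at 30 °C with rotation. Measured by: GFP by flow cytometry. Control set: positive rapamycin (400 ng/mL), negative DMSO.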

The nature of experiment [3]: modulators of MEP2-GFP levels in yeast, confirmation, S. cerevisiae, flow cytometry GFP, cherry picks (AID 2272;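 active = GFP response above 150% of the DMSO control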;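 also: ratio of well signal to plate DMSO mean so 100% equals DMSO level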). The note with it: S. cerevisiae MEP2-GFP strain, 3 h, at 10 µM, stronger effect = higher value. A general note: A flow cytometer gives signals particle by particle.
Experiment [4] is described as follows: AGP1-GFP expression modulators, hit retest, confirmation, cell-based, flow cytometry, S. cerevisiae, cherry picks (AID 2273).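 Also: median GFP channel fluorescence over the whole cell population gate.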 Conditions: S. cerevisiae AGP1-GFP strain, 3 h, at 10 µM.
Experiment [5] can be described thus: modulators of CIT2-GFP expression in yeast, confirmation, S. cerevisiae, GFP fusion, cherry picks, mother/daughter gates (AID 2274). The note with it: S. cerevisiae CIT2-GFP strain, flow cytometry, 3 h, at 10 µM, stronger effect = higher value.
Where [6] appears, read: measured here: daughter cell gate.
Setting [7] is: measured here: mother cell gate.
Setting [8] is: measured here: daughter cell gate response.
[9] abbreviates: measured here: mother cell gate response.

Calls of active or inactive are those of the source.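 The calls were made as follows, unless noted: active = GFP response above 150% of the DMSO level; inconclusive = fewer than 70 events counted for a yeast strain; inactive = the rest.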

Turning to `CCn1c(=O)c(C(=O)Nc2ccsc2C(=O)OC)c(O)c2ccccc21`, the GFP response vs DMSO in experiment [1] is 103% (inactive); in experiment [1] (setting [6]) it was 101%; in experiment [1] (setting [7]), 103%; in experiment [3], 96.8% (inactive). In addition, the GFP response relative to DMSO in experiment [2] is 93.1% (inactive); in experiment [2] (setting [8]), 92.6%; in experiment [2] (setting [9]), 94.1%. Further, the GFP response, % of DMSO in experiment [4] is 103% (inactive); in experiment [5] it was 100% (inactive); in experiment [5] (setting [6]) it was 99.2%; in experiment [5] (setting [7]) it was 101%.

Consider `CCOc1cc(/C=N/Nc2nc(C)cc(=O)[nH]2)ccc1O`, for which the GFP response vs DMSO was 102% (inactive) in experiment [1], 102% in experiment [1] (setting [6]), 100% in experiment [1] (setting [7]) and 104% (inactive) in experiment [3]. The GFP response relative to DMSO in experiment [2] was 89% (inactive); in experiment [2] (setting [8]), 87.9%; in experiment [2] (setting [9]), 90.1%. For the same molecule, the GFP response, % of DMSO is 100% (inactive) in experiment [4], 106% (inactive) in experiment [5], 106% in experiment [5] (setting [6]) and 103% in experiment [5] (setting [7]).

For `CCS(=O)(=O)Nc1cccc(C2=NN(S(C)(=O)=O)C(c3ccccc3)C2)c1` (stereo not given), the GFP response vs DMSO in experiment [1] is 100% (inactive); in experiment [1] (setting [6]), 101%; in experiment [1] (setting [7]) it was 100%; in experiment [3], 120% (inactive). For the same molecule, the values for the GFP response relative to DMSO in experiment [2], in experiment [2] (setting [8]) and in experiment [2] (setting [9]) were 110% (inactive), 105% and 112%, respectively. In addition, the GFP response, % of DMSO is 112% (inactive) in experiment [4], 111% (inactive) in experiment [5], 112% in experiment [5] (setting [6]) and 110% in experiment [5] (setting [7]).

Turning to `COC(=O)Cn1cc(/C=C/[N+](=O)[O-])c2ccccc21`, the GFP response vs DMSO in experiment [1] was 101% (inactive); in experiment [1] (setting [6]), 103%; in experiment [1] (setting [7]), 100%; in experiment [3] it was 101% (inactive). The results for the GFP response relative to DMSO in experiment [2], in experiment [2] (setting [8]) and in experiment [2] (setting [9]) were 145% (inactive), 146% and 145%, respectively. Also, the GFP response, % of DMSO is 103% (inactive) in experiment [4], 106% (inactive) in experiment [5], 108% in experiment [5] (setting [6]) and 103% in experiment [5] (setting [7]).

Take `O=C(N/N=C/c1cccc(Oc2ccccc2)c1)c1ccncc1`: the GFP response vs DMSO was 96.7% (inactive) in experiment [1], 97.3% in experiment [1] (setting [6]), 95.4% in experiment [1] (setting [7]) and 103% (inactive) in experiment [3]. Further, the GFP response relative to DMSO is 107% (inactive) in experiment [2], 99% in experiment [2] (setting [8]) and 108% in experiment [2] (setting [9]). Further, the GFP response, % of DMSO was 103% (inactive) in experiment [4], 95.8% (inactive) in experiment [5], 97.6% in experiment [5] (setting [6]) and 96% in experiment [5] (setting [7]).

As for `COc1ccc(C2CC(c3ccccc3)=NN2S(=O)(=O)c2ccccc2)cc1` (stereo not given), the GFP response vs DMSO was 101% (inactive) in experiment [1], 102% in experiment [1] (setting [6]), 101% in experiment [1] (setting [7]) and 146% (inactive) in experiment [3]. The GFP response relative to DMSO in experiment [2] was 113% (inactive); in experiment [2] (setting [8]), 110%; in experiment [2] (setting [9]) it was 112%. The GFP response, % of DMSO in experiment [4] is 104% (inactive); in experiment [5] it was 141% (inactive); in experiment [5] (setting [6]), 143%; in experiment [5] (setting [7]), 136%.

With `Cc1ccn2c(NC3CCCCC3)c(C)nc2c1`, the GFP response vs DMSO was 99.4% (inactive) in experiment [1], 100% in experiment [1] (setting [6]), 99.6% in experiment [1] (setting [7]) and 99% (inactive) in experiment [3]. In addition, the GFP response relative to DMSO in experiment [2] was 95.7% (inactive); in experiment [2] (setting [8]) it was 95.9%; in experiment [2] (setting [9]), 96.2%. Besides, the GFP response, % of DMSO in experiment [4] was 99% (inactive); in experiment [5], 98.8% (inactive); in experiment [5] (setting [6]), 101%; in experiment [5] (setting [7]), 96.8%.

`O=C(Cc1ccc(Cl)cc1)NNC(=S)NC(=O)c1cccs1`: the GFP response vs DMSO is 104% (inactive) in experiment [1], 104% in experiment [1] (setting [6]), 104% in experiment [1] (setting [7]) and 114% (inactive) in experiment [3]. Further, the GFP response relative to DMSO is 150% (active) in experiment [2], 151% in experiment [2] (setting [8]) and 151% in experiment [2] (setting [9]). The GFP response, % of DMSO is 102% (inactive) in experiment [4], 109% (inactive) in experiment [5], 115% in experiment [5] (setting [6]) and 104% in experiment [5] (setting [7]).

For `CCCc1[nH]nc2c1C(c1ccc(OC)c(CSC3=NCCS3)c1)C(C#N)=C(N)O2` (stereo not given), the GFP response vs DMSO was 96.8% (inactive) in experiment [1], 97.3% in experiment [1] (setting [6]), 97.6% in experiment [1] (setting [7]) and 97.5% (inactive) in experiment [3]. For the same molecule, the GFP response relative to DMSO in experiment [2] was 109% (inactive); in experiment [2] (setting [8]), 109%; in experiment [2] (setting [9]), 107%. Besides, the GFP response, % of DMSO is 105% (inactive) in experiment [4], 95% (inactive) in experiment [5], 94.6% in experiment [5] (setting [6]) and 94.5% in experiment [5] (setting [7]).

For `Cc1ccc(C(C[N+](=O)[O-])Sc2ccc(N)cc2)cc1` (stereo not given), the GFP response vs DMSO in experiment [1] was 95.6% (inactive); in experiment [1] (setting [6]) it was 98.4%; in experiment [1] (setting [7]), 94.8%; in experiment [3], 109% (inactive). For the same molecule, the GFP response relative to DMSO in experiment [2] is 135% (inactive); in experiment [2] (setting [8]) it was 133%; in experiment [2] (setting [9]) it was 140%. In addition, the GFP response, % of DMSO was 89.6% (inactive) in experiment [4], 98.3% (inactive) in experiment [5], 103% in experiment [5] (setting [6]) and 95% in experiment [5] (setting [7]).

As for `O=[N+]([O-])c1ccc(-c2cn3nc(-c4ccccc4)c(-c4ccccc4)nc3n2)cc1`, the GFP response vs DMSO in experiment [1] is 102% (inactive); in experiment [1] (setting [6]) it was 101%; in experiment [1] (setting [7]), 96.2%; in experiment [3] it was 227% (active). In addition, the figures for the GFP response relative to DMSO in experiment [2], in experiment [2] (setting [8]) and in experiment [2] (setting [9]) were 115% (inactive), 115% and 114%, respectively. Besides, the GFP response, % of DMSO is 106% (inactive) in experiment [4], 109% (inactive) in experiment [5], 106% in experiment [5] (setting [6]) and 108% in experiment [5] (setting [7]).

With `CCOC(=O)C1C(=O)C=C(c2ccc(C)cc2)CC1c1ccco1` (stereo not given), the GFP response vs DMSO is 99.9% (inactive) in experiment [1], 97.8% in experiment [1] (setting [6]), 101% in experiment [1] (setting [7]) and 102% (inactive) in experiment [3]. Besides, the results for the GFP response relative to DMSO in experiment [2], in experiment [2] (setting [8]) and in experiment [2] (setting [9]) were 109% (inactive), 103% and 112%, respectively. Further, the GFP response, % of DMSO was 102% (inactive) in experiment [4], 95.2% (inactive) in experiment [5], 91.5% in experiment [5] (setting [6]) and 96.6% in experiment [5] (setting [7]).

On to `Cn1cnc([N+](=O)[O-])c1S(=O)(=O)c1cccc(Cl)c1`, for which the GFP response vs DMSO is 103% (inactive) in experiment [1], 99.9% in experiment [1] (setting [6]), 100% in experiment [1] (setting [7]) and 103% (inactive) in experiment [3]. Also, the GFP response relative to DMSO in experiment [2] is 107% (inactive); in experiment [2] (setting [8]), 104%; in experiment [2] (setting [9]), 108%. The GFP response, % of DMSO in experiment [4] was 113% (inactive); in experiment [5], 118% (inactive); in experiment [5] (setting [6]), 119%; in experiment [5] (setting [7]) it was 113%.

For the molecule `Cn1ncc(S(=O)(=O)Cc2ccccc2)c(Cl)c1=O`, the GFP response vs DMSO is 94.2% (inactive) in experiment [1], 90.6% in experiment [1] (setting [6]), 87.7% in experiment [1] (setting [7]) and 100% (inactive) in experiment [3]. Moreover, the GFP response relative to DMSO is 316% (active) in experiment [2], 160% in experiment [2] (setting [8]) and 319% in experiment [2] (setting [9]). Besides, the GFP response, % of DMSO in experiment [4] was 79.1% (inactive); in experiment [5], 92.6% (inactive); in experiment [5] (setting [6]), 101%; in experiment [5] (setting [7]), 84.3%.

`CCCc1[nH]nc2c1C1(C(=O)N(C(C)C)c3ccccc31)C(C#N)=C(N)O2` (stereo not given): the GFP response vs DMSO in experiment [1] is 98.2% (inactive); in experiment [1] (setting [6]), 99.8%; in experiment [1] (setting [7]), 98.2%; in experiment [3], 106% (inactive). For the same molecule, the GFP response relative to DMSO is 96.5% (inactive) in experiment [2], 104% in experiment [2] (setting [8]) and 96.4% in experiment [2] (setting [9]). Besides, the GFP response, % of DMSO is 99.1% (inactive) in experiment [4], 98.6% (inactive) in experiment [5], 101% in experiment [5] (setting [6]) and 99.3% in experiment [5] (setting [7]).
